Experiments:
[1] = target: T1, Amine oxidase [flavin-containing] B (Homo sapiens, UniProt P27338); assay: Inhibition of human MAO-B expressed in baculovirus infected insect cell membranes at 10 uM using kynuramine as substrate by continuous spectrophotometric method relative to control
T1 sequence (P27338 whole entry): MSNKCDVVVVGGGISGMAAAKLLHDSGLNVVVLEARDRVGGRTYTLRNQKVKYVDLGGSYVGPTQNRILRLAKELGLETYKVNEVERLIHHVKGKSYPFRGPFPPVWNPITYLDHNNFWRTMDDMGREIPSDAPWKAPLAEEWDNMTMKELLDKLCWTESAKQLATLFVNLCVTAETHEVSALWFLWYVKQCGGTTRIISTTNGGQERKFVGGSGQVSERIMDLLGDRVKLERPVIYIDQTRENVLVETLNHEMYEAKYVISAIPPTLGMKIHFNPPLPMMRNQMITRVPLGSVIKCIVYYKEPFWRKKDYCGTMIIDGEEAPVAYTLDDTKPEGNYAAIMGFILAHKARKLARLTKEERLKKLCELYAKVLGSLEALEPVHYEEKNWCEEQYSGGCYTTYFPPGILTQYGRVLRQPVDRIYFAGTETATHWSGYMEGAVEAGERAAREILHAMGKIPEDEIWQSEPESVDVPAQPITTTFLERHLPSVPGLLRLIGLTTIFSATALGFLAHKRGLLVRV

Histamine H3 receptor [2] = target: T2, Histamine H3 receptor (Homo sapiens, UniProt Q9Y5N1); assay: Displacement of [3H]-N-alpha-methylhistamine from human H3R expressed in HEK293 cell membranes after 90 mins by liquid scintillation counting method
T2 sequence (Q9Y5N1 whole entry): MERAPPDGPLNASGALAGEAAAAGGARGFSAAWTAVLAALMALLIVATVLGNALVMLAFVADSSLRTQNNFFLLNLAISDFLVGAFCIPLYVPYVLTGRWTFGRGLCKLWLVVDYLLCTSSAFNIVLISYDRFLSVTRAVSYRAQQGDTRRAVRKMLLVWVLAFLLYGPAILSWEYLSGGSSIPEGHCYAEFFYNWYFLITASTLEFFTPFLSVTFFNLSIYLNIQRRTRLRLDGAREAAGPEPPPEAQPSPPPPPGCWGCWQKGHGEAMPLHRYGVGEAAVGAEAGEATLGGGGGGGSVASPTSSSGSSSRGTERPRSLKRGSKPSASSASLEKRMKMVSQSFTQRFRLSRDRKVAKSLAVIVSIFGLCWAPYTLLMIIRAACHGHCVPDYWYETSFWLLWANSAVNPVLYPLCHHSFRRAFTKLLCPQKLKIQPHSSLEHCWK
Summary of the method: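 Membranes (20 µg) from HEK-293 cells stably expressing human H3R were incubated with 2 nM [3H]-N-α-methylhistamine and at least seven test concentrations. Incubation was 90 min at room temperature, with shaking, in 75 mM Tris/HCl (pH 7.4), 12.5 mM MgCl2 and 100 mM NaCl. Nonspecific binding used 10 µM pitolisant. Counting was by liquid scintillation; Ki came from Cheng-Prusoff on one-site competition fits, at least in duplicate.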

[3] = target: T3, Amine oxidase [flavin-containing] A (Homo sapiens, UniProt P21397); assay: Inhibition of human MAO-A expressed in baculovirus infected insect cell membranes at 10 uM using kynuramine as substrate by continuous spectrophotometric method relative to control
T3 sequence (P21397 whole entry): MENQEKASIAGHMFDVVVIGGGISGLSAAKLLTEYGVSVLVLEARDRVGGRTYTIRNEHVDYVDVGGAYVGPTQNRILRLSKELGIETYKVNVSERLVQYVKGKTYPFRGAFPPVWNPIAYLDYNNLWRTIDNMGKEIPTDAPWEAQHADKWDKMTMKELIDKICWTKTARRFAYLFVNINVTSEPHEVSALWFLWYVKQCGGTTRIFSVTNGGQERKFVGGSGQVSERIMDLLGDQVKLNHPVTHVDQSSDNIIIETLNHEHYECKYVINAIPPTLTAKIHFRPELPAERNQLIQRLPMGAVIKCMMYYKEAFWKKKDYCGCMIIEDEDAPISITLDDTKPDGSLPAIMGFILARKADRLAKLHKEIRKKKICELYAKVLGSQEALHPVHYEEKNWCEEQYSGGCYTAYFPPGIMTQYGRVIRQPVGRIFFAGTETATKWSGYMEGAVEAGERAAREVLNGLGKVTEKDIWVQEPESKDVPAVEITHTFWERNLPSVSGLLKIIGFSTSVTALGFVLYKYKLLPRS

[4] = target: T3, Amine oxidase [flavin-containing] A; assay: Inhibition of human MAO-A expressed in baculovirus infected insect cell membranes using kynuramine as substrate after 15 to 20 mins by discontinuous fluorimetric method
Summary of the method: (§1)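 Human recombinant membrane-bound MAO A and MAO B were tested with inhibitor at 0.001–100 µM and kynuramine at 2×KM. Conditions were 50 mM potassium phosphate, pH 7.4, 20 min at 37°C, no preincubation, with NaOH stop and fluorimetric 4-hydroxyquinoline read-out. IC50 came from a three-parameter log-inhibitor fit with the bottom fixed at zero, from at least three independent experiments in at least duplicate. SI = IC50 MAO A / IC50 MAO B.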

[5] = target: T1, Amine oxidase [flavin-containing] B; assay: Reversible inhibition of human MAO-B expressed in baculovirus infected insect cell membranes using excess of kynuramine substrate preincubated for 30 to 60 mins followed by 50 fold compound dilution by fluorimetric method
Summary of the method: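 MAO B (10 ng/µL) was preincubated with inhibitor at 10× IC50 for 0, 30 or 60 min at 37°C. […] Residual activity was measured fluorimetrically at saturating kynuramine (10×KM), as % of the matched no-inhibitor control. Data are from at least two independent experiments in duplicate, global fit.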

[6] = target: T1, Amine oxidase [flavin-containing] B; assay: Inhibition of human MAO-B expressed in baculovirus infected insect cell membranes using kynuramine as substrate after 15 to 20 mins by discontinuous fluorimetric method
Homo sapiens = species on record: Homo sapiens; assay: Selectivity index, ratio of IC50 for human MAO-A expressed in baculovirus infected insect cell membranes without preincubation with enzyme to IC50 for human MAO-B expressed in baculovirus infected insect cell membranes without preincubation with enzyme
Summary of the method: as §1

[7] = target: T1, Amine oxidase [flavin-containing] B; assay: Inhibition of human MAO-B expressed in baculovirus infected insect cell membranes using kynuramine as substrate preincubated for 30 mins followed by substrate addition measured after 15 to 20 mins by discontinuous fluorimetric method
[8] = target: T1, Amine oxidase [flavin-containing] B; assay: Inhibition of human MAO-B expressed in baculovirus infected insect cell membranes at 5 uM using kynuramine as substrate after 15 to 20 mins by discontinuous fluorimetric method relative to control
Summary of the method: (§2)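 Single-point screen (10, 2 or 5 µM) on human recombinant membrane-bound MAO A or MAO B. Kynuramine was used at 2×KM (KM 30 µM for MAO A, 20 µM for MAO B) in 50 mM potassium phosphate, pH 7.4, 37°C for 20 min, started with enzyme and stopped with 2 N NaOH. 4-Hydroxyquinoline was read fluorimetrically (Ex 320, Em 405 nm) as % of no-inhibitor control; at least two independent experiments in duplicate.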

[9] = target: T1, Amine oxidase [flavin-containing] B; assay: Inhibition of human MAO-B expressed in baculovirus infected insect cell membranes at 2 uM using kynuramine as substrate after 15 to 20 mins by discontinuous fluorimetric method relative to control
Summary of the method: as §2

Histamine H3 receptor [10] = target: T2, Histamine H3 receptor; assay: Displacement of [125I]iodoproxyfan from human H3R expressed in CHOK1 cell membranes after 60 mins by gamma counting method

| inhibition at 10 µM [1] | Ki (Histamine H3 receptor [2]) | inhibition at 10 µM [3] | IC50 [4] | inhibition (INH) [5] | IC50 [6] | Ratio IC50 (Homo sapiens) | IC50 [7] | inhibition at 5 µM [8] | inhibition at 2 µM [9] | Ki (Histamine H3 receptor [10]) | Compound |
| --- | --- | --- | --- | --- | --- | --- | --- | --- | --- | --- | --- |
| 51 to 75% | 2.1 nM | ≤ 25% | – | – | – | – | – | – | – | – | O=C1/C(=C/c2ccc(OCCCN3CCCCC3)cc2)Cc2ccccc21 |
| 76 to 100% | 2.2 nM | – | 9180 nM | Active | 1930 nM | 4.8 | 541 nM | – | – | – | O=C1/C(=C/c2ccc(OCCCN3CCCCC3)cc2)Cc2cc(F)ccc21 |
| 51 to 75% | 33 nM | ≤ 25% | – | – | – | – | – | – | – | – | COc1ccc2c(c1)C/C(=C\c1ccc(OCCCN3CCCCC3)cc1)C2=O |
| – | 32 nM | – | 5510 nM | Active | 1460 nM | 3.7 | 232 nM | – | 51 to 75% | – | O=C1/C(=C/c2ccc(OCCCN3CCCCC3)cc2)Cc2ccc(OCc3ccc(Br)cc3)cc21 |
| 51 to 75% | 11 nM | 51 to 75% | – | – | – | – | – | – | – | – | COc1ccc2c(c1)C(=O)/C(=C/c1ccc(OCCCN3CCCCC3)cc1)C2 |
| 76 to 100% | 696 nM | ≤ 25% | – | – | – | – | – | – | – | – | O=C1/C(=C/c2ccccc2)Cc2ccc(OCCN3CCCCC3)cc21 |
| 51 to 75% | 39 nM | ≤ 25% | – | – | – | – | – | – | – | – | O=C1/C(=C/c2ccccc2)Cc2ccc(OCCCN3CCCCC3)cc21 |
| 51 to 75% | 3.9 nM | ≤ 25% | – | – | – | – | – | – | – | – | O=C1/C(=C/c2ccccc2)Cc2cc(OCCCN3CCCCC3)ccc21 |

Further lines, the molecule ahead of its results:

| Compound | inhibition at 10 µM [1] | Ki (Histamine H3 receptor [2]) | inhibition at 10 µM [3] | IC50 [4] | inhibition (INH) [5] | IC50 [6] | Ratio IC50 (Homo sapiens) | IC50 [7] | inhibition at 5 µM [8] | inhibition at 2 µM [9] | Ki (Histamine H3 receptor [10]) |
| --- | --- | --- | --- | --- | --- | --- | --- | --- | --- | --- | --- |
| O=C1CCc2cc(OCCCN3CCCCC3)ccc21 | 26 to 50% | 159 nM | ≤ 25% | – | – | – | – | – | – | – | – |
| O=C1/C(=C/c2ccc(OCCCN3CCCCC3)cc2)Cc2cc(OCc3ccc(Br)cc3)ccc21 | – | 6.5 nM | – | > 10000 nM | Active | 276 nM | > 36 | 262 nM | 76 to 100% | – | – |
| O=C1CCc2ccc(OCCN3CCCC3)cc21 | 26 to 50% | 6120 nM | ≤ 25% | – | – | – | – | – | – | – | – |
| O=C1CCc2cc(OCCN3CCCC3)ccc21 | ≤ 25% | 345 nM | 26 to 50% | – | – | – | – | – | – | – | – |
| O=C1CCc2cc(OCCN3CCCCC3)ccc21 | 26 to 50% | 205 nM | ≤ 25% | – | – | – | – | – | – | – | – |
| O=C(c1ccc(OCCCN2CCCCC2)cc1)C1CC1 | – | 11 nM | – | > 50000 nM | – | 3880 nM | > 12 | – | – | – | 1.6 nM |
| O=C1CCc2ccc(OCCCN3CCCCC3)cc21 | 51 to 75% | 304 nM | ≤ 25% | – | – | – | – | – | – | – | – |

Source: ChEMBL document CHEMBL4196042, “Novel indanone derivatives as MAO B/H3R dual-targeting ligands for treatment of Parkinson's disease” (Eur J Med Chem, 2018)
